Source: ChEMBL document CHEMBL1139209, “Cytotoxic constituents of the stems of Cinnamomum subavenium” (2007)

Experiments:
Format in all cases: functional, Homo sapiens
SW480 [1] = experiment: Cell cycle arrest in SW480 cells by accumulation at G1 phase at 50 uM after 24 hrs by propidium iodide staining
Outline: (§1)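 SW480 human colorectal cancer cells (ATCC) grown in DMEM with 10% FBS, penicillin/streptomycin in 60 mm dishes; medium replenished at 80% confluence. Monolayers exposed 24 h to 0, 25, 50, 75 or 100 µM (DMSO stock, 0.1% DMSO final). Adherent plus floating cells fixed in PBS-methanol (1:2) ≥18 h at 4 °C, stained 30 min with 50 µg/mL PI plus RNase A.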

SW480 [2] = experiment: DNA damage assessed as accumulation in subG1 level of cell cycle arrest in SW480 cells at 50 uM after 24 hrs by propidium iodide staining; outline: as §1
SW480 [3] = experiment: Cell cycle arrest in SW480 cells by accumulation at S phase at 100 uM after 24 hrs by propidium iodide staining; outline: as §1
SW480 [4] = experiment: Cell cycle arrest in SW480 cells by accumulation at G1 phase at 100 uM after 24 hrs by propidium iodide staining; outline: as §1
SW480 [5] = experiment: Cell cycle arrest in SW480 cells by accumulation at G2/M phase at 50 uM after 24 hrs by propidium iodide staining; outline: as §1
SW480 [6] = experiment: DNA damage assessed as accumulation in subG1 level of cell cycle arrest in SW480 cells at 75 uM after 24 hrs by propidium iodide staining; outline: as §1
SW480 [7] = experiment: DNA damage assessed as accumulation in subG1 level of cell cycle arrest in SW480 cells at 25 uM after 24 hrs by propidium iodide staining; outline: as §1
SW480 [8] = experiment: Cell cycle arrest in SW480 cells by accumulation at G2/M phase at 25 uM after 24 hrs by propidium iodide staining; outline: as §1
SW480 [9] = experiment: Cell cycle arrest in SW480 cells by accumulation at G1 phase at 25 uM after 24 hrs by propidium iodide staining; outline: as §1
SW480 [10] = experiment: Cell cycle arrest in SW480 cells by accumulation at G2/M phase at 75 uM after 24 hrs by propidium iodide staining; outline: as §1
SW480 [11] = experiment: Cell cycle arrest in SW480 cells by accumulation at S phase at 75 uM after 24 hrs by propidium iodide staining; outline: as §1
SW480 [12] = experiment: Cell cycle arrest in SW480 cells by accumulation at G1 phase at 75 uM after 24 hrs by propidium iodide staining; outline: as §1
SW480 [13] = experiment: Cell cycle arrest in SW480 cells by accumulation at G2/M phase at 100 uM after 24 hrs by propidium iodide staining; outline: as §1
SW480 [14] = experiment: Cell cycle arrest in SW480 cells by accumulation at S phase at 50 uM after 24 hrs by propidium iodide staining; outline: as §1
SW480 [15] = experiment: DNA damage assessed as accumulation in subG1 level of cell cycle arrest in SW480 cells at 100 uM after 24 hrs by propidium iodide staining; outline: as §1
SW480 [16] = experiment: Cell cycle arrest in SW480 cells by accumulation at S phase at 25 uM after 24 hrs by propidium iodide staining; outline: as §1

SMILES | Activity (SW480 [1]) | Activity (SW480 [2]) | Activity (SW480 [3]) | Activity (SW480 [4]) | Activity (SW480 [5]) | Activity (SW480 [6]) | Activity (SW480 [7]) | Activity (SW480 [8]) | Activity (SW480 [9]) | Activity (SW480 [10]) | Activity (SW480 [11]) | Activity (SW480 [12]) | Activity (SW480 [13]) | Activity (SW480 [14]) | Activity (SW480 [15]) | Activity (SW480 [16])
C=C1C=C(C(CCCCCCCCCCCCCC)OC)C(=O)O1 (stereo not drawn) [SUBAMOLIDE C] | 47.6% | 11% | 33% | 47.8% | 11.3% | 34.6% | 6.1% | 9.8% | 44.4% | 12.4% | 43.1% | 44.5% | 19.3% | 41.2% | 38.8% | 45.8%
CCCCCCCCCCCCC/C=C1/C(=O)O[C@@](C)(OC)[C@@H]1O [SUBAMOLIDE B] | 44.2% | 23.7% | 37.4% | 46% | 16.9% | 47.2% | 6.6% | 6.4% | 47.7% | 20.8% | 33.4% | 45.8% | 16.6% | 38.8% | 71% | 46%
CCCCCCCCCCCCC/C=C(/C(=O)OC)[C@H](O)C(C)=O [SECOSUBAMOLIDE] | 47.9% | 9.1% | 34.5% | 47.9% | 11.4% | 23.4% |  | 13.4% | 47.1% | 12.8% | 38.3% | 49% | 17.6% | 40.6% | 51.8% | 39.5%
CCCCCCCCCCCCC/C=C1\C(=O)O[C@@](C)(OC)[C@@H]1O [SUBAMOLIDE A] | 46.3% | 25.4% | 29.8% | 52.6% | 12.8% | 27.3% | 8.5% | 12.2% | 48.2% | 13% | 42% | 45% | 17.7% | 41% | 64.4% | 39.6%
